This is a sample that favours compounds with a hit; in the whole collection about 4.5% have one here.
XBP1 UPR activ: activators of adaptive XBP1 UPR arm, primary screen, cell-based, CHO-XBP1 luciferase reporter, luminescence, uHTS | activation, % at 20 µM | actives 0.33% (n = 330,000) | IRE1-XBP1 UPR activation; percent of tunicamycin response, DMSO as zero | AID 463104, 2010;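 active = versus positive control, 20 µM dose yields 30% or more activation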
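Assay system: CHO-XBP1 luciferase reporter cells; Schedule: 6 h treatment, 37 °C; Detection: glow luminescence from Steady-Glo reagent; Benchmarks: high control tunicamycin 10 µg/mL final, low control DMSO vehicle only.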
UPR CHOP act: activators of apoptotic CHOP UPR arm, primary screen, cell-based, CHO-CHOP luciferase reporter, luminescence, uHTS | UPR activation; percent of tunicamycin response over DMSO baseline | activation, % at 10 µM | actives 0.34% (n = 330,000) | AID 449763, 2010;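 active = at 10 µM dose, activation of 40% or more, normalized to positive control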
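System: CHO-CHOP luciferase reporter cell line | Buffer or medium: F12 medium containing 10% fetal bovine serum | Doses: One dose, 10 µM in 0.5% DMSO | Times: 6 h compound exposure at 37 °C after overnight seeding | Signal: Luciferase luminescence | Read-out: % activation vs tunicamycin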
M18AAP inhibitor: PfM18AAP inhibitors, malaria aminopeptidase, primary screen, biochemical, QFRET, recombinant enzyme; inhibition, % at 7.35 µM; H-Glu-NHMec fluorogenic cleavage; M18 aspartyl aminopeptidase (Plasmodium falciparum 3D7); AID 1822, 2009; actives 1.2% (n = 290,000);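 active = inhibition above the campaign mean inhibition over all tested compounds plus 3 SD, cut at about 28% in these data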
NS3 helicase inh: inhibitors of HCV NS3 helicase, primary screen, biochemical, Cy5 molecular beacon fluorescence; actives 0.56% (n = 290,000); NS3 helicase DNA unwinding; inhibition, % at 10.9 µM; AID 1800, 2009; Hepatitis C virus NS3 helicase;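 active = inhibition above the mean of all tested compounds plus 3 SD, set per campaign, cut at about 35% in these data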
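Compound dosing – single dose, 10.9 µM nominal final, DMSO 0.8% final · System – NS3 helicase fragment of HCV · Buffer or medium – MOPS pH 6.5, MgCl2, DTT, Tween20, BSA · Signal – Cy5 beacon fluorescence read at start and 1 h · Also added – annealed dual-labelled DNA beacon duplex, ATP-started · Schedule – 1 h at 25 °C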
p97 inhibitor: inhibitors of human p97 ATPase, primary screen, biochemical; recombinant p97 ATPase, Kinase-Glo ATP luminescence, 3 h; inhibition, % at 8 µM; actives 0.42% (n = 220,000); AID 1481, 2009; in the data active = inhibition above about 15%
Target sequence (P55072 whole entry, looked up): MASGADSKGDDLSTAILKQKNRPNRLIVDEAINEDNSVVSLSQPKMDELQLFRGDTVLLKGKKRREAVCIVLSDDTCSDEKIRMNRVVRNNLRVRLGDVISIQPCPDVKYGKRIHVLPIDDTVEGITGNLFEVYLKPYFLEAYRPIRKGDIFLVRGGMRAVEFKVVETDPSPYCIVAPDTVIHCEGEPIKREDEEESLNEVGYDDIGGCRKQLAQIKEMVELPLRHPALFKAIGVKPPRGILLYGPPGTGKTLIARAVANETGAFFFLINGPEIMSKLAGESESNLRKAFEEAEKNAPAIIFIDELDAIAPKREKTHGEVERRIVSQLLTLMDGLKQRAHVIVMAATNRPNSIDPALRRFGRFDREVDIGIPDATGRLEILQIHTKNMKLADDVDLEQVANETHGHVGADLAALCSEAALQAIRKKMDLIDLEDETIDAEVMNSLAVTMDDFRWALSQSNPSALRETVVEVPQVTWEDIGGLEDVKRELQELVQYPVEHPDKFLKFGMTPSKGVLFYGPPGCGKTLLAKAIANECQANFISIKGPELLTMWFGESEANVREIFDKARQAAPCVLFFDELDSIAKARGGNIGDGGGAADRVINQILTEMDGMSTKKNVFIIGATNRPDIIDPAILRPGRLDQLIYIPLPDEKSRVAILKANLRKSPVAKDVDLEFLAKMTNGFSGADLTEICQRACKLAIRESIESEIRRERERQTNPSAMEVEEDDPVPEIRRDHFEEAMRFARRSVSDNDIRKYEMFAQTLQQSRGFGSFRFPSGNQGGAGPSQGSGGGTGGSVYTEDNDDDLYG
CHOP inhibitor: inhibitors of CHOP promoter induction, primary screen, cell-based, unfolded protein response, luciferase reporter | CHO-K1 CHOP-promoter luciferase, tunicamycin-induced, 15-18 h | inhibition, % at 10 µM | actives 3.8% (n = 220,000) | AID 2732, 2010;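 active = compounds that reduced the stress-induced luciferase reporter signal by more than about 70% of percent inhibition, limit read from the data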
CHOP confirm: retest of CHOP induction inhibitors, confirmation, cell-based; shares compounds with CHOP inhibitor; CHO-CHOP promoter luciferase reporter, tunicamycin-induced, luminescence; inhibition, % at 10 µM; actives 45% (n = 2,100); AID 504437, 2011;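 active = mean of three repeat readings of reporter signal inhibition above a set limit, cut at about 70% in these data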
Of the large screens only hits and unclear results are named; the others gave an inactive call (follow-up assays come after a bar, where shown).

O=C(N/N=C/c1cccc2ccccc12)c1n[nH]c2c1CCCC2	CHOP inhibitor 100.7 | CHOP confirm inactive
Cc1ccc2c(c1)c1c(n2CC(O)Cn2c(C)nc3ccccc32)CCCC1 (centres undefined)	CHOP inhibitor 98.1 | CHOP confirm 81.7
COc1ccc(Oc2nccc(-c3ccc(Cl)cc3)n2)cc1	none
CCOc1ccccc1C(=O)NCC(=O)NCC(C)(C)N1CCOCC1	none (no result: M18AAP inhibitor, NS3 helicase inh, p97 inhibitor, CHOP inhibitor)
CCOC(=O)/C=c1\s/c(=C\c2c(OCC)ccc3ccccc23)c(=O)n1CC(=O)NCC1CCCO1 (centres undefined)	none
C(=N\Nc1nc(N2CCCCC2)nc(N2CCCCC2)n1)/c1c[nH]c2ccccc12	CHOP inhibitor 100.8 | CHOP confirm inactive
O=C(/C=C/c1ccccc1)NC(NC(=S)Nc1ccc(Cl)cc1)C(Cl)(Cl)Cl (centres undefined)	CHOP inhibitor 109 | CHOP confirm inactive
CCN1C(=S)N[C@@H](c2cccs2)C(C(=O)OC)=C1C	none (no result: p97 inhibitor, CHOP inhibitor)
Cc1ccc(C(C)C)c(OCc2ccc(C(=O)N/N=C/c3ccc(C(=O)O)cc3)cc2)c1	CHOP inhibitor 96.8 | CHOP confirm inactive
CC(=O)Nc1ccc(NC(=O)COC(=O)COc2ccc3ccccc3c2)cc1	none (no result: M18AAP inhibitor, NS3 helicase inh, p97 inhibitor, CHOP inhibitor)
O=C1C=CC(=O)N1CCCCCCN1C(=O)C=CC1=O	CHOP inhibitor 107.2 (no result: XBP1 UPR activ, UPR CHOP act) | CHOP confirm 115.6
Cc1cnn(-c2nc(-c3cccs3)cc(C(F)(F)F)n2)c1	none
COc1ccc(/C=N/Nc2nc(-c3cccnc3)nc3ccccc23)cc1OC	none
Cn1cccc1/C=C1\SC(=O)N(CC(=O)Nc2ccc(Cl)cc2)C1=O	CHOP inhibitor 100.7 | CHOP confirm inactive
Cc1ccc(Cn2c(-c3nonc3N)nc3ccccc32)cc1	CHOP inhibitor 104.9 | CHOP confirm inactive
COc1ccc([C@H]2Oc3cc(O)cc(O)c3C(=O)C2[C@@H]2C(=O)c3c(O)cc(O)cc3O[C@@H]2c2ccc(OC)cc2)cc1 (some centres undefined)	CHOP inhibitor 105.0 (no result: M18AAP inhibitor, NS3 helicase inh, p97 inhibitor) | CHOP confirm 110.8
O=C(NCC1CCCO1)c1ccc2c(=O)n(Cc3ccc(Cl)cc3)c(=S)[nH]c2c1 (centres undefined)	CHOP inhibitor 103 | CHOP confirm inactive
C=CCN1C(=O)/C(=C/c2ccc(OC(C)=O)c(OCC)c2[N+](=O)[O-])SC1=S	CHOP inhibitor 100.5 (no result: XBP1 UPR activ, UPR CHOP act) | CHOP confirm 113.9
COc1c(C(=O)Nc2ccc3[nH]c(=O)[nH]c3c2)cc2ccccc2c1Br	CHOP inhibitor 100 | CHOP confirm inactive
Cc1[nH]c(=O)c(S(=O)(=O)c2ccccc2)c(C)c1Cl	none (no result: p97 inhibitor, CHOP inhibitor)
CN(C)c1ccc(C(CNS(=O)(=O)c2ccc(F)c(F)c2)c2c[nH]c3ccccc23)cc1 (centres undefined)	CHOP inhibitor 109.6 | CHOP confirm 115.6
CC(C)NC(=O)CN1CCC(c2nc3ccccc3[nH]2)CC1	none (no result: p97 inhibitor, CHOP inhibitor)
CC1(C)CC(C(CCN(Cc2ccccc2)C(=O)c2ccco2)c2ccc(F)cc2)CCO1 (centres undefined)	CHOP inhibitor 101.0 (no result: XBP1 UPR activ, UPR CHOP act) | CHOP confirm 79.0
Cc1cccc(NC(=O)CCS(=O)(=O)c2ccc(Cl)cc2)c1	none (no result: p97 inhibitor, CHOP inhibitor)
Cc1ccc(/C=N/n2c(C3CCCCC3)n[nH]c2=S)s1	CHOP inhibitor 105 | CHOP confirm 96
Cc1nnc(N2C(=O)c3oc4ccccc4c(=O)c3C2c2ccco2)s1 (centres undefined)	none
CN1CCN(C2=C(Cl)C(=O)C(c3cnc(N4CCCCC4)s3)=C(Cl)C2=O)CC1	CHOP inhibitor 100.4 | CHOP confirm inactive
O=c1[nH]c2cc3c(cc2cc1C(c1nnnn1Cc1ccccc1)N1CCCCCC1)OCCO3 (centres undefined)	CHOP inhibitor 101.0 | CHOP confirm inactive
O=C1C2C3C=CC(CO)(O3)C2C(=O)N1c1ccccc1-c1ccccc1 (centres undefined)	none (no result: CHOP inhibitor) | CHOP confirm inactive
COc1ccccc1N1CCN(c2ccc3ccccc3n2)CC1	none (no result: p97 inhibitor, CHOP inhibitor)
S=c1[nH]nc(COc2ccccc2)n1/N=C/C(Cl)=C/c1ccccc1	CHOP inhibitor 102.9 | CHOP confirm inactive
Cc1nc(Cc2nnc(SC(C)C(=O)Nc3cccc(C#N)c3)o2)cs1 (centres undefined)	none (no result: M18AAP inhibitor, NS3 helicase inh, p97 inhibitor, CHOP inhibitor)
O=C(CCc1nc2ccccc2c(=O)[nH]1)Nc1cc(Cl)ccc1N1CCCC1	none (no result: M18AAP inhibitor, NS3 helicase inh, p97 inhibitor, CHOP inhibitor)
FC(F)(F)c1cc(-c2cccs2)nc(-n2cc(Br)cn2)n1	CHOP inhibitor 97 | CHOP confirm 73
Oc1ccccc1-n1c(-c2ccccc2)ccc1-c1ccccc1	CHOP inhibitor 104.5 | CHOP confirm 118.6
CCOC(=O)CN1C(c2ccc(O)cc2)Nc2ccc(Br)cc2C1c1ccccc1 (centres undefined)	CHOP inhibitor 107.7 | CHOP confirm 118.6
CCC(C)[C@H](NC(=O)N1CC(=O)Nc2ccccc21)C(=O)N[C@@H](Cc1c[nH]c2ccccc12)C(=O)O (some centres undefined)	none (no result: p97 inhibitor, CHOP inhibitor)
O=C(CCS(=O)(=O)c1cccc2nonc12)N1CCOCC1	none
O=C(O)CCN1C(=O)/C(=C/c2cn(-c3ccccc3)nc2-c2cccs2)SC1=S	CHOP inhibitor 102 | CHOP confirm inactive
CCOc1ccc(C2C=C(c3ccc(C)cc3)Nc3nnnn32)cc1 (centres undefined)	CHOP inhibitor 107.0 | CHOP confirm 77.1
CN(C)CCNC=C(C(=O)Nc1ccc(Cl)cc1Cl)C(=O)Nc1ccc(Cl)cc1Cl	CHOP inhibitor 99.0 | CHOP confirm inactive
Cc1ccccc1OCc1nc(-c2ccc(NC(=O)c3ccco3)cc2)no1	none
O=C(NCc1nc(-c2ccc(C(F)(F)F)cc2)no1)Nc1ccc(OC(F)(F)F)cc1	CHOP inhibitor 100 | CHOP confirm 106
CCOC(=O)Cc1csc(NC(=O)c2cc3c(s2)CCCC3)n1	none
CCc1ccc2c(COC(=O)c3n[nH]c4ccccc34)cc(=O)oc2c1	CHOP inhibitor 100.5 | CHOP confirm inactive
Cc1ccc(Nc2nc(N)c([N+](=O)[O-])c(N3CCCC(C)C3)n2)cc1C (centres undefined)	CHOP inhibitor 101.4 | CHOP confirm inactive
CSc1nc2c(cnn2-c2ccc(C)c(C)c2)c(=O)[nH]1	CHOP inhibitor 100 | CHOP confirm 111
CN(C)c1ccc(C(CNC(=O)c2ccccc2F)c2c[nH]c3ccccc23)cc1 (centres undefined)	none
